# Laboratory results from publication PMC5292677 (Leukemia, 2016).
# Where “and” joins values, the source holds several entries; their conditions need not be identical. Equal values may be shown once. Entries after “also recorded” stand apart in the source; their conditions may differ.
# Experiments:
# [1] = test system: patients with myelofibrosis; experiment: MF-associated symptoms; format: in vivo, human
# How it was run: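 Symptoms were self-rated on the Myelofibrosis Symptom Assessment Form at baseline, on Day 1 of Cycles 2 and 4, then every 3 cycles, during daily oral dosing in 28-day cycles. Evaluable patients had ≥1 cycle treated and a baseline symptom score >2. Each symptom was scored for ≥50% reduction, with a subgroup of patients pretreated with a JAK2 inhibitor.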
# [2] = test system: patients with myelofibrosis; experiment: Bone marrow fibrosis grade; format: in vivo, human
# How it was run: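 Adults with myelofibrosis took the oral test compound once or twice daily in continuous 28-day cycles. Bone marrow biopsies were taken at screening (within 28 days before first dose), on Day 1 of Cycle 4, then every 3 cycles, and read at each site. Fibrosis was graded 0–3 and categorized against baseline as improved ≥1 grade, stable, or worsened ≥1 grade.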
# [3] = test system: patients with myelofibrosis; experiment: Hemoglobin/platelet response and transfusion status; format: in vivo, human
# How it was run: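 Oral test compound was given QD or BID in continuous 28-day cycles. Hematologic response was scored by IWG-MRT criteria on Day 1 of Cycles 2, 3 and 4, then every 3 cycles. Transfusion dependence was defined as ≥6 units packed red cells in any rolling 12-week interval. Patients without transfusion in the 12 weeks before entry were classed transfusion-free at baseline.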
# Plasma pharmacokinetics = format: in vivo, human
# How it was run: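 Plasma was sampled on Days 1, 8 and 29: predose and ~0.5, 1, 2, 3, 4, 6 and 8 h after oral dosing, plus 24 h on Days 1 and 29. Test compound was measured by LC-MS/MS (LLOQ 1 ng/ml). For BID regimens, AUC0–24 was taken as twice AUC0–12. Analysis covered patients with ≥1 evaluable profile.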
# [4] = test system: JAK2^V617F-driven mouse model; settings: cited from earlier work
# JAK2 = settings: cited from earlier work
# [5] = individual patient with BMF improvement after 3 cycles, 125 mg QD
# [6] = individual patients with BMF improvement after 3 cycles, 300 mg QD
# [7] = patients without BMF improvement after 3 cycles (n=19)
structure (smiles),measurement,setting,value
C[C@H](Nc1cc(-c2cnn(C)c2)cc(Nc2cnccn2)n1)c1ccc(F)cc1 [NS-018],Reductions in symptom scores achieved in at least some patients,[1]; all symptoms measured,up to 100%
same,Mean MF-SAF scores,"[1]; by Week 4, all 8 assessed symptoms, total evaluable population",reductions in mean MF-SAF scores
same,Mean MF-SAF symptom score,[1]; patients with previous JAK2 inhibitor treatment,reduction in mean score for all symptoms
same,Patients with improvement of ⩾1 BMF grade,"[2]; after 3 cycles, 30 evaluable patients",37%
same,Patients with unchanged BMF grade,"[2]; after Cycle 3, 30 evaluable patients",53%
same,Patients with BMF worsening,"[2]; at completion of Cycle 3, 30 evaluable patients",10%
same,Duration of BMF grade change,"[2]; individual patient, 75 mg QD",3 cycles
same,Duration of BMF grade change,"[2]; individual patient, 125 mg QD",12 cycles
same,Duration of BMF grade change,"[2]; individual patient, 250 mg BID",2 cycles
same,Duration of BMF grade change,"[2]; individual patient, 400 mg QD",6 cycles
same,Duration of BMF grade change,"[2]; individual patients, 300 mg BID",2 cycles and 1 cycles
same,Duration of BMF grade change,"[2]; individual patients, 300 mg QD",3 cycles and 39 cycles and 9 cycles
same,Duration of BMF grade change,"[2]; individual patients, 400 mg BID",1 cycles and 12 cycles
same,Patients with BMF improvement maintained for >12 weeks,[2]; of the 11 improved after 3 cycles,5 patients
same,Patients achieving BMF improvement from baseline later in the study,[2]; of those with unchanged BMF grade after Cycle 3,6 patients
same,Hemoglobin IWG-MRT clinical improvement,[3]; all cohorts,4 patients
same,Hemoglobin improvement (⩾20 g/l increase),[3]; all cohorts,11 patients
same,Platelet IWG-MRT clinical improvement,[3]; all cohorts,1 patients
same,Platelet improvement (100% increase),[3]; all cohorts,2 patients
same,Increase in Hb of ⩾20 g/l,"[3]; individual patient with BMF improvement after 3 cycles, 75 mg QD",✓ (not CI)
same,100% increase in Plt count,[3]; [5],✓ (CI)
same,Increase in Hb of ⩾20 g/l,[3]; [5],✓ (not CI)
same,Increase in Hb of ⩾20 g/l,"[3]; individual patients with BMF improvement after 3 cycles, 300 mg BID",✓ (CI)
same,100% increase in Plt count,[3]; [6],✓ (not CI)
same,Increase in Hb of ⩾20 g/l,[3]; [6],✓ (CI)
same,Increase in Hb of ⩾20 g/l,"[3]; individual patients with BMF improvement after 3 cycles, 400 mg BID",✓ (not CI)
same,Patients achieving transfusion independence,[3]; of the 10 patients transfusion dependent at baseline,3 patients
same,Hemoglobin responses,[3]; [7],2 responses
same,Platelet responses,[3]; [7],no platelet responses
same,Time to maximum plasma concentration (Cmax),"Plasma pharmacokinetics; Day 8, postdosing, all dose cohorts, oral",1 to 2 h
same,Dose proportionality of systemic exposure,Plasma pharmacokinetics; based on Cmax on Day 8,approximately dose proportional
same,Drug accumulation with multiple dosing,Plasma pharmacokinetics; exposure Days 8 vs 29,did not accumulate; also recorded: no evidence of drug accumulation
same,half-life,"Plasma pharmacokinetics; human, plasma, po",2 to 5 h
same,Splenomegaly,[4]; JAK2^V617F-driven mouse model,reduced splenomegaly
same,"Leukocytosis, BMF and survival",[4]; murine model,Improvements
same,Peripheral blood erythrocyte or platelet counts,[4]; murine model,without reducing
same,Selectivity for JAK2 over JAK1,JAK2,specificity of this agent for JAK2 over JAK1
same,Median inhibitory concentration,JAK2; in vitro kinase assay,subnanomolar range
